Results taken from ChEMBL document CHEMBL2021900, “Discovery of cariprazine (RGH-188): a novel antipsychotic acting on dopamine D3/D2 receptors” (Bioorg Med Chem Lett, 2012).
pIC50, pKi: −log10 of the molar value.

Assays:
Mus musculus = assay: Antipsychotic activity in po dosed CD1 mouse assessed as reduction of apomorphine-induced climbing behaviour administered 1 hr before apomorphine challenge measured after 10 to 16 mins; format: functional
D(3) dopamine receptor = D(3) dopamine receptor (Rattus norvegicus, UniProt P19020); assay: Displacement of [3H]spiperone from rat recombinant dopamine D3 receptor expressed in Sf9 cells
D(2) dopamine receptor = D(2) dopamine receptor (Rattus norvegicus, UniProt P61169); assay: Displacement of [3H]spiperone from dopamine D2 receptor in rat striatal membranes; format: cell membranes, Membrane
Method in brief: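 Rat striatal membranes; [3H]spiperone 0.7 nM as radioligand; nonspecific binding defined with (+)-butaclamol. Ki values are means of two to four independent experiments, each with at least six concentrations in duplicate.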

Rattus norvegicus [1] = species on record: Rattus norvegicus; assay: Selectivity ratio of Ki for adrenergic alpha-1 receptor in rat cerebral cortical membranes to Ki for rat recombinant dopamine D3 receptor; format: cell membranes; conditions: Membrane
[2] = target: T1, Adrenergic receptor alpha-1 (Rattus norvegicus, UniProt P15823+P23944+P43140); assay: Displacement of [3H]-prazosin from adrenergic alpha-1 receptor in rat cerebral cortical membranes; format: cell membranes, Membrane
T1 sequence (P15823 whole entry): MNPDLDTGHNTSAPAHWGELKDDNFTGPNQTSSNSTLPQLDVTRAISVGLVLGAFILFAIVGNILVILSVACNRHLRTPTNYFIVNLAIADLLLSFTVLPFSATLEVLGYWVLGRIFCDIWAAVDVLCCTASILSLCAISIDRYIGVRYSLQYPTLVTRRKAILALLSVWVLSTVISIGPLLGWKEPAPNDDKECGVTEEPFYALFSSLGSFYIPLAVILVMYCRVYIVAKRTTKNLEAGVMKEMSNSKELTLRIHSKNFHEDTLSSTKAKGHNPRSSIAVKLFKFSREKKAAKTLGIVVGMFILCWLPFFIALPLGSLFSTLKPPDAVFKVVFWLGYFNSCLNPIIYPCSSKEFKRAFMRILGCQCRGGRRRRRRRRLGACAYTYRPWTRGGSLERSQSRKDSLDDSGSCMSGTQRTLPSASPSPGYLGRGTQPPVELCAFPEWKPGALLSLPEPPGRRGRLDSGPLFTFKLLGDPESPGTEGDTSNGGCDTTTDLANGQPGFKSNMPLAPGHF
T1 sequence (P23944 whole entry): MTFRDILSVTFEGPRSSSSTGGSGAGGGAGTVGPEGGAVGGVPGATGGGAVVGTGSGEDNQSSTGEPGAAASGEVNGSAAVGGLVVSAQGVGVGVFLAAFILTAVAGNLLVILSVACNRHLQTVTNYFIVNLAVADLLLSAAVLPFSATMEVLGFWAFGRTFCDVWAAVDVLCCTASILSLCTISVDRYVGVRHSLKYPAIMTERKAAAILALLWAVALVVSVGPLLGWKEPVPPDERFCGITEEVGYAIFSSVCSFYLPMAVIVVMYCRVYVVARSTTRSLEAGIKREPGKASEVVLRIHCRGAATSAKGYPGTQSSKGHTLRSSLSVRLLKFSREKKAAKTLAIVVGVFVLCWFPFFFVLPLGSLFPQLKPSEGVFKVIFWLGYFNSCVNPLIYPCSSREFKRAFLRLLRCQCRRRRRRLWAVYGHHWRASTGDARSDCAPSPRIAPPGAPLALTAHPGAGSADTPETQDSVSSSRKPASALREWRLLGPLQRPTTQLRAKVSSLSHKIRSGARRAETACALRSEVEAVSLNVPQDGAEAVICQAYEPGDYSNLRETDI
T1 sequence (P43140 whole entry): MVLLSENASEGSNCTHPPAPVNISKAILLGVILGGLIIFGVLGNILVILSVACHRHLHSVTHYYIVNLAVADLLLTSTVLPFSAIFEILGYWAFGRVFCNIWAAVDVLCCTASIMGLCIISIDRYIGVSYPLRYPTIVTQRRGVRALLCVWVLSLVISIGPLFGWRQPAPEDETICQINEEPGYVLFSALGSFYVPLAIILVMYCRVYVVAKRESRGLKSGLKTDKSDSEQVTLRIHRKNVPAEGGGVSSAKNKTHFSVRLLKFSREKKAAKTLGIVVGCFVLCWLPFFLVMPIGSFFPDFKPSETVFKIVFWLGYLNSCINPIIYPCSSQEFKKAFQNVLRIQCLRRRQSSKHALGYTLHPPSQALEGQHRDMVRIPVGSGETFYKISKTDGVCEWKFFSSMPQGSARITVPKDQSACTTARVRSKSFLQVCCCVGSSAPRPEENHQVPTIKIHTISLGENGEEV
Method in brief: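 Alpha-1 binding used rat cerebral cortical membranes with [3H]prazosin 0.5 nM, with phentolamine defining nonspecific binding. Ki values are means of two to four independent experiments, each with at least six concentrations in duplicate.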

[3] = Metabolic stability in human liver microsomes at 2.5 uM measured up to 20 mins; format: ADME, Microsome; conditions: read-out: Stability
Method in brief: (§1)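 Compound incubated for up to 20 min with human or rat liver microsomes. Substrate consumption was followed over time; the plot was linear and was analysed by linear regression.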

[4] = Tmax in rat brain; format: ADME, tissue-based
[5] = Binding affinity to human dopamine D4.2 receptor
[6] = Apparent terminal half life in iv or po dosed rat; format: ADME, organism-based; conditions: in vivo, read-out: betat1/2(app) (converted)
[7] = Ratio of drug level in brain to plasma in iv or po dosed rat; format: ADME, organism-based; conditions: read-out: BPR
D(1A) dopamine receptor = D(1A) dopamine receptor (Rattus norvegicus, UniProt P18901); assay: Binding affinity to rat dopamine D1 receptor
[8] = Metabolic stability in rat liver microsomes at 2.5 uM measured up to 20 mins; format: ADME, Microsome; conditions: read-out: Stability; method in brief: as §1
Rattus norvegicus [9] = assay: Induction of catalepsy in po dosed rat; format: organism-based; conditions: in vivo
[10] = Oral bioavailability in rat; format: ADME, organism-based; conditions: in vivo
[11] = Cmax in rat; format: ADME, organism-based; conditions: in vivo
D(1B) dopamine receptor = D(1B) dopamine receptor (Homo sapiens, UniProt P21918); assay: Binding affinity to human dopamine D5 receptor
D(1B) dopamine receptor, sequence (P21918 whole entry): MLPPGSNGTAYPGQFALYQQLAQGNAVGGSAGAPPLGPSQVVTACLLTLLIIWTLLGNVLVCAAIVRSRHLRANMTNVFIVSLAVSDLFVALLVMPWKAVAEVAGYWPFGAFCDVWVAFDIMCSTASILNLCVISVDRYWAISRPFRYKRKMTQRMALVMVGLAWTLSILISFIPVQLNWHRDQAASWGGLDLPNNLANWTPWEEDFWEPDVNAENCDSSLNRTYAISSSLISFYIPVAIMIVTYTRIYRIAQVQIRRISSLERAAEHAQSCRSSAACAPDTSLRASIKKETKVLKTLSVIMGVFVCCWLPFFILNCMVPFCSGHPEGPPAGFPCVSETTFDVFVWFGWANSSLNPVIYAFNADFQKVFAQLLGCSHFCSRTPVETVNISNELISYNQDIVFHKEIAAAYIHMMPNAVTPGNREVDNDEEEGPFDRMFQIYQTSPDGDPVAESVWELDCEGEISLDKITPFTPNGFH

D(2) dopamine receptor, sequence (P61169 whole entry): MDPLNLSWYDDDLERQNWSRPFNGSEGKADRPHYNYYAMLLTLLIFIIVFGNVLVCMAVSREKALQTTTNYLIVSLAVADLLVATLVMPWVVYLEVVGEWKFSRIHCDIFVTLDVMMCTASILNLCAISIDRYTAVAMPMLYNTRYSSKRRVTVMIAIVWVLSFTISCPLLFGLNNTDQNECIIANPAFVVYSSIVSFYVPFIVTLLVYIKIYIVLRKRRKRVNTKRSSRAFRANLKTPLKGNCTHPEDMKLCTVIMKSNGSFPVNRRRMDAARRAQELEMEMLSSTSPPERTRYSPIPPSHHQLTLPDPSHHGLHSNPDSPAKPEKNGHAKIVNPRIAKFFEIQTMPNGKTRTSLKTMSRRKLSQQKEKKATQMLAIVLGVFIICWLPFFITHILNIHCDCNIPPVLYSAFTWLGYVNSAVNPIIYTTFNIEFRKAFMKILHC
D(3) dopamine receptor, sequence (P19020 whole entry): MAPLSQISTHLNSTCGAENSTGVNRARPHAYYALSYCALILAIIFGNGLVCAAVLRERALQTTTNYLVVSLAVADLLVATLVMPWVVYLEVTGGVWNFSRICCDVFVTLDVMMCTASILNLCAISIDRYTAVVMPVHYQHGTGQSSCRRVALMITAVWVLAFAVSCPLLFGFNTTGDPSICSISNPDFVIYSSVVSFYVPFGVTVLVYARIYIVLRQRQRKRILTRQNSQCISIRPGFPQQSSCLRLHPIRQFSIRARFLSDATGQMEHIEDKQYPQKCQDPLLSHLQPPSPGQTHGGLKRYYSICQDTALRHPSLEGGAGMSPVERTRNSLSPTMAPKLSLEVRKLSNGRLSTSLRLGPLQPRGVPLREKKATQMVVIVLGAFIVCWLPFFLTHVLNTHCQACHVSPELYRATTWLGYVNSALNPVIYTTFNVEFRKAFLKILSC
D(1A) dopamine receptor, sequence (P18901 whole entry): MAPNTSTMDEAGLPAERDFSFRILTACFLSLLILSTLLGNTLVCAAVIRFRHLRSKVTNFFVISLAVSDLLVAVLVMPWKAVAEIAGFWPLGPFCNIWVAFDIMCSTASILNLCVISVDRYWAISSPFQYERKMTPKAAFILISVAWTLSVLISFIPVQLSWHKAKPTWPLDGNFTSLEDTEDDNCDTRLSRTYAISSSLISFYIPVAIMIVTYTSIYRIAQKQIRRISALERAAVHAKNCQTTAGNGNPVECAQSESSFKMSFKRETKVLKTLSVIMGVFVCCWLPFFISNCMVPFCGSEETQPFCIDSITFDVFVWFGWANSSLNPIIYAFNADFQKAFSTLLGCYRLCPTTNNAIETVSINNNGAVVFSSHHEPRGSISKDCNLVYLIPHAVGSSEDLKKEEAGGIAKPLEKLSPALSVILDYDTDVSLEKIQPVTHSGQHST

SMILES | pIC50 (D(3) dopamine receptor) | pIC50 (D(2) dopamine receptor) | Ratio Ki (Rattus norvegicus [1]) | pKi (D(3) dopamine receptor) | Ki [2] [nM] | pKi (D(2) dopamine receptor) | ED50 (Mus musculus) [mg/kg] | also measured
CCOC(=O)N[C@H]1CC[C@H](CCN2CCN(Cc3cccc(C(F)(F)F)c3)CC2)CC1 | 8.29 | 7.60 |  |  |  |  | 5.37 | 
CC(=O)N[C@H]1CC[C@H](CCN2CCN(c3cccc(Cl)c3Cl)CC2)CC1 | 9.54 | 8.64 |  |  |  |  | 0.17 | 
CS(=O)(=O)N[C@H]1CC[C@H](CCN2CCN(Cc3cccc(C(F)(F)F)c3)CC2)CC1 | 7.96 | 6.80 |  |  |  |  | 1.34 | 
CC(=O)N[C@H]1CC[C@H](CCN2CCN(c3cc(C#N)cc(C(F)(F)F)c3)CC2)CC1 | 8.72 | 6.84 |  |  |  |  | 1.54 | 
CCNC(=O)N[C@H]1CC[C@H](CCN2CCN(c3cccc(Cl)c3Cl)CC2)CC1 | 9.47 | 7.77 |  |  |  |  | 0.38 | 
CN(C)C(=O)N[C@H]1CC[C@H](CCN2CCN(c3cc(Cl)cc(Cl)c3)CC2)CC1 |  |  |  |  |  |  |  | remaining at 20 min, 2.5 µM [3]: 58%; remaining at 20 min, 2.5 µM [8]: 73%

More lines, main results first:

pIC50 (D(3) dopamine receptor) | pIC50 (D(2) dopamine receptor) | Ratio Ki (Rattus norvegicus [1]) | pKi (D(3) dopamine receptor) | Ki [2] [nM] | pKi (D(2) dopamine receptor) | SMILES | ED50 (Mus musculus) [mg/kg] | also measured
 |  | 8.9 | 8.48 | 29.6 | 6.96 | CN(C)C(=O)N[C@H]1CC[C@H](CCN2CCN(c3ccc(Cl)c(Cl)c3)CC2)CC1 |  | 
 | […] |  |  | 214 |  | CN(C)C(=O)N[C@H]1CC[C@H](CCN2CCN(c3cccc(Cl)c3Cl)CC2)CC1.Cl [CARIPRAZINE HYDROCHLORIDE] |  | remaining at 20 min, 2.5 µM [3]: 96%; Tmax [4]: 0.5 h; pIC50 [5]: < 6.00; half-life [6]: 2 h; Kp [7]: 7.6; pIC50 (D(1A) dopamine receptor): < 6.00; remaining at 20 min, 2.5 µM [8]: 93%; MED (Rattus norvegicus [9]): > 85 mg/kg; bioavailability [10]: 52%; Cmax [11]: 91 ng/mL; pIC50 (D(1B) dopamine receptor): < 6.00
 |  | 52.8 | 9.18 | 34.9 | 8.09 | CN(C)C(=O)N[C@H]1CC[C@H](CCN2CCN(c3cc(Cl)ccc3Cl)CC2)CC1 |  | 
 |  | 28.9 | 8.27 | 156 | 6.97 | CN(C)C(=O)N[C@H]1CC[C@H](CCN2CCN(c3ccc(Cl)cc3Cl)CC2)CC1 |  | 
